This is a sample that favours compounds with a hit; in the whole collection about 4.3% have one here.
UBC13 polyUb: UBC13 polyubiquitin chain formation inhibitors, primary screen, biochemical, TR-FRET, uHTS; Ubiquitin-conjugating enzyme E2 N (Homo sapiens), P61088; inhibition, % at 20 µM; 0.47% of 330,000 active; in the data active means inhibition above about 45%, passing the limit was not always enough; inconclusive means no clear call, values can overlap the other calls
UBC9 SUMO inh: inhibitors of in vitro SUMOylation cascade, primary screen, biochemical, HTRF, uHTS. inhibition, % at 35 µM. AID 2006, 2009. HTRF SUMOylation assay, SAE1/SAE2 + UBC9. 0.36% of 290,000 active. SUMO-conjugating enzyme UBC9 (Homo sapiens), P63279; in the data active means inhibition above about 50%, passing the limit was not always enough; inconclusive means no clear call, values can overlap the other calls
RBBP9 inhibitor: human RBBP9 inhibitors, primary screen, biochemical, fluorescence polarization, FP-Rh probe, HTS. recombinant RBBP9. 0.2% of 220,000 active. AID 1515, 2009. inhibition, % at 7.94 µM;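 active means inhibition above the campaign mean of all tested compounds plus 3 SD, cut at about 14% in these data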;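 further: plate controls were DMSO wells with RBBP9 for no effect and wells lacking RBBP9 protein for full effect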
Target sequence (O75884 whole entry, looked up): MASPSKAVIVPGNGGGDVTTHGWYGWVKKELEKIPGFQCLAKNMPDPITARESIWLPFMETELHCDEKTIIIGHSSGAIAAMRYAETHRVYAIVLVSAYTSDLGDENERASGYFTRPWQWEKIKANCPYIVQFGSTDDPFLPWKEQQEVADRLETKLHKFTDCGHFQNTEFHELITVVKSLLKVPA
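Test system: recombinant human RBBP9. Quantity: 2.5 µM RBBP9 dispensing solution, before mixing. Detection: FP readout at 525/598 nm. Reagent: Serine-hydrolase probe FP-Rh, 375 nM pre-mixing. Measure: % inhibition. Control set: DMSO-treated enzyme wells and wells lacking RBBP9. Buffer or medium: Tris-NaCl-Pluronic buffer, pH 8.0. Times: preincubation 30 min plus labeling 45 min at 25 °C.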
Rin1-Abl PPI inh: inhibitors of Rin1-Abl protein binding, primary screen, biochemical, TR-FRET; Tyrosine-protein kinase ABL1 (Homo sapiens) + Ras and Rab interactor 1 (Homo sapiens), …; inhibition, % at 7.35 µM; 0.4% of 360,000 active; AID 588664, 2011; in the data active means inhibition above about 5%, passing the limit was not always enough
PREPL inhibitor: PREPL enzyme inhibitors, primary screen, biochemical, fluorescence polarization. Prolyl endopeptidase-like (Homo sapiens), Q4J6C6. recombinant PREPL, fluorescence polarization activity-based probe. inhibition, % at 5.96 µM. 0.68% of 320,000 active. AID 2751, 2010; in the data active means inhibition above about 43%;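 further: 0% = enzyme with DMSO and 100% = wells lacking enzyme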
ALR H2O2 inh: inhibitors of human ALR sulfhydryl oxidase, primary screen, biochemical, H2O2 detection, HRP-luminol luminescence, single point | purified ALR, DTT oxidation | inhibition, % (no concentration beside the values) | 3.8% of 290,000 active;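 active means mean replicate inhibition above about 79%, with every replicate also reaching it, limit read from the data; inconclusive means only one of the two criteria met; inactive means mean below limit and not every replicate reaching it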
Target sequence (P55789 whole entry, looked up): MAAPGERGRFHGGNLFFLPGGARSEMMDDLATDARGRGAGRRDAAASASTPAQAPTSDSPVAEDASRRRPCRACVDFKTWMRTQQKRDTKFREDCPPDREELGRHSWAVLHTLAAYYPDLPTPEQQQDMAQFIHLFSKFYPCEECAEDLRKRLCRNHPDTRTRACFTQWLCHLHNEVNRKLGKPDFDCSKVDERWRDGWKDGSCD
Casp3 counter: CASP3 inhibitor validation, counterassay for project on UBE2N polyubiquitination blockers, biochemical, one dose; shares compounds with UBC13 polyUb; Recombinant caspase-3, Caspase-Glo 3/7 luminescence, 60 min; 4% of 1,400 active; AID 488856, 2010; inhibition, % at 20 µM;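 active means mean inhibition across replicates above about 26%, limit read from the data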;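 further: plate controls were DMSO with caspase-3 for no effect and DMSO wells lacking enzyme for full effect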
UBC13 confirm: UBC13 polyubiquitination inhibitors, single-point retest, confirmation, biochemical, TR-FRET, single concentration | shares compounds with UBC13 polyUb | inhibition, % at 10 µM | 68% of 1,400 active; in the data active means inhibition above about 45%; inconclusive means no clear call, values can overlap the other calls
* marks the source's active call; other numbers are inactive results; ? = inconclusive; . = not tested or not shown.

SMILES	UBC13 polyUb	UBC9 SUMO inh	RBBP9 inhibitor	Rin1-Abl PPI inh	PREPL inhibitor	ALR H2O2 inh	Casp3 counter	UBC13 confirm
CCN1CCN(Cc2ccc(NC(=O)c3cc(NC(=O)c4cc(-c5ccc(OC)cc5)n[nH]4)cc(OC)c3)cc2C(F)(F)F)CC1	60.9*	-24.7	.	0.3	-10.0	-12.6	1.7	44.3
CCN(Cc1ccccc1)C(=O)c1nn(-c2ccc(OC)cc2)c(=O)c2c1c1ccccc1n2C	45.2*	-14.1	-7.0	-0.7	1.0	-14.4	-1.7	?
Cc1ccc(C(=O)N/C(=C\c2ccc(-c3ccc(Cl)cc3)o2)C(=O)NCCCN(C)C)cc1	47.4*	6.4	3.9	-1.8	10.1	.	-3.3	70.1*
CC[C@@H](C)[C@H](NC(=O)Cc1c(C)c2c(cc(C)c3c(C)c(C)oc32)oc1=O)C(=O)O	2.8	45.3	.	-0.2	.	74.1	.	.
O=C(CCNC(=O)Cn1ccc2ccccc2c1=O)NCCN1CCN(c2ccccc2F)CC1	91.4*	.	-7.6	-3.6	8.2	-5.0	1.6	100.8*
O=C(NNC(=O)c1ccccn1)c1ccc(OC(F)F)cc1	96.0*	.	.	1.8	6.2	-5.0	59.1*	67.7*
COc1ccc(NC(=O)CSC2=NCCN2)cc1	12.4	-9.7	10.5	4.3	4.6	.	.	.
O=C(N[C@@H]1c2ccccc2CC[C@@H]1OCc1ccccc1)c1ccc(-c2ccccc2)cc1	.	.	.	-2.2	.	.	.	.
Cc1sc2ncnc(N)c2c1C	61.0*	25.2	0.0	-4.3	-17.9	0.8	-6.9	49.2*
CCOc1ccc(-c2nc(S(=O)(=O)c3ccccc3)c(NC)o2)cc1	46.7*	13.5	.	0.6	5.1	3.5	-0.2	33.1
CC1(C)Cc2c(sc(NC(=O)COc3ccc(Cl)cc3Cl)c2C(N)=O)C(C)(C)N1	73.8*	2.8	.	-1.4	-5.8	-2.9	-0.9	108.8*
C=CCn1c(-c2cc(OC)c(OC)c(OC)c2)n[nH]c1=S	19.1	14.1	0.5	-3.2	5.1	0.8	.	.
COc1ccc(Br)c(Cn2c(C)c(C(=O)NCc3ccc4c(c3)OCCO4)sc2=O)c1	.	.	.	-2.2	.	.	.	.
COc1ccc(OCC(=O)NNC(=S)NC(=O)c2ccc([N+](=O)[O-])cc2)cc1	60.1*	-9.8	.	0.5	-2.0	.	-1.0	30.9
CCCCCCCCCCOC(=O)Cn1c(COc2ccccc2C)[n+](C)c2ccccc21	45.2*	15.5	.	1.0	-118.1	-20.9	0.7	44.2
COc1ccc(/C=C/c2cc(C(F)(F)F)[nH]c(=O)n2)cc1OC	-1.7	26.7	-7.5	5.2	-3.2	-3.9	.	.
CN(C)CCCNC(=O)/C(=C\c1ccc(-c2ccc(Br)cc2)o1)NC(=O)c1ccccc1	22.5	-2.3	1.5	-2.7	14.4	-33.3	.	.
CNC(=S)N/N=C/c1c2ccccc2c(Cl)c2ccccc12	4.9	14.6	.	0.8	2.8	-9.3	.	.
O=C(C1CCCN(S(=O)(=O)c2ccc(F)cc2)C1)N1CCCCCC1 (centres undefined)	8.1	8.5	.	-2.1	-3.2	-3.4	.	.
CCC1NC(=O)c2cc3ccccc3cc2-n2c1nc1ccc(F)cc1c2=O (centres undefined)	.	.	.	4.5	.	.	.	.
CCN1CCN(Cc2ccc(NC(=O)c3cc(NC(=O)c4cncc(-c5cccs5)c4)cc(OC)c3)cc2C(F)(F)F)CC1	102.2*	-12.3	.	-4.7	-38.2	1.5	-6.7	90.7*
CCN(Cc1ccccc1)S(=O)(=O)c1ccc(C(=O)N(CCCN(C)C)c2nc3cc4c(cc3s2)OCCO4)cc1	95.5*	.	.	-0.5	-1.3	0.1	-1.8	114.2*
CCn1c(=O)cc(C(F)(F)F)[nH]c1=S	55.3*	9.7	-6.5	-4.2	-3.1	-2.0	-1.3	?

Compound activity: PubChem BioAssay, several laboratories
